Here are results for three compounds from ChEMBL document CHEMBL1124035, “1-Amino-substituted 4-methyl-5H-pyrido[4,3-b]indoles (gamma-carbolines) as tricyclic analogues of ellipticines: a new class of antineoplastic agents” (1988).

For experiment [1], the system named is Mus musculus. Briefly: Weight change in g when a dose of 40 mg/kg administered intraperitoneally to P388 leukemia model. As to conditions: route intraperitoneal.
The subject of experiment [2] is Mus musculus. Description: Survivors at day 30 when a dose of 40 mg/kg to P388 leukemia model; 1/10. It counts as functional.
Experiment [3] deals with Mus musculus. Description: Survivors at day D32 when a dose of 50 mg/kg administered intravenously to C38 adenocarcinoma mice models; 10/10. As to conditions: route intravenous. It counts as functional. The method in brief:
(§1)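 Hybrid BDF1 mice, 10 per test, were implanted sc with a standard 3-mm³ fragment of C38 colon adenocarcinoma. Drug was given iv either on D1 alone or on D2 and D9. Animals were followed per NCI (Geran) protocol.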

Experiment [4] has as its system Mus musculus. Briefly: Survivors at day D38 when a dose of 100 mg/kg administered intravenously to C38 adenocarcinoma cell lines on D1 to mice; 10/10. As to conditions: route intravenous. It is filed as functional, MC-38. The method in brief:
as §1

The test system of experiment [5] is Mus musculus. Briefly: Weight change in g when a dose of 20 mg/kg intravenous administration to L1210 leukemia mice model. It counts as functional. The method in brief: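 Mice received 10^5 L1210 leukemia cells ip at D0, then a single iv drug dose at D1. Read-outs were weight change (g), median survival day, T/C % and survivors at D30.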
For experiment [6], the system named is Mus musculus. Description: Survivors at day D32 when a dose of 75 mg/kg administered intravenously to C38 adenocarcinoma mice models; 10/10. It is filed as functional. As to conditions: route intravenous. The method in brief:
as §1

Experiment [7] relates to Mus musculus. Description: Median survival day in L1210 leukemia mice model when a dose of 40 mg/kg administered intravenously. It counts as functional. As to conditions: route intravenous. The method in brief:
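L1210 leukaemia in CDF1 hybrid male or female mice, 10 per group. At D0, 10^5 viable cells were inoculated ip, followed by a single iv dose on D1. Median survival day was recorded, and T/C was calculated as treated/control median survival × 100.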

Experiment [8] has as its system Mus musculus. Description: Weight change in g when a dose of 5 mg/kg administered intraperitoneally B16 melanoma infected mice. It is filed as functional. As to conditions: route intraperitoneal. The method in brief: (§2)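 Hybrid BDF1 mice were inoculated ip at D0 with 0.5 mL of B16 melanoma homogenate (1 g tumor in 10 mL physiological serum). Drug was given ip daily on days 1-9, with cis-platinum 0.5 mg/kg as positive control on the same schedule.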

For experiment [9], the system named is Mus musculus. Description: Median survival day in P388 cell line when a dose of 50 mg/kg administered intravenously to mice. It counts as functional. As to conditions: route intravenous. The method in brief:
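P388 leukaemia in CDF1 hybrid mice, 10 per group. At D0, 10^6 viable cells were inoculated ip, followed by a single iv dose on D1. Weight change, median survival day, T/C (treated/control median survival × 100) and survivors at D30 were recorded.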

For experiment [10], the system named is Mus musculus. Briefly: Median survival day of B16 melanoma infected mice, when a dose of 2.5 mg/kg administered intraperitoneally. It counts as functional. As to conditions: route intraperitoneal. The method in brief:
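B16 melanoma in hybrid BD F1 mice. At D0 each mouse was inoculated ip with 0.5 mL of homogenate made from 1 g of tumour in 10 mL of physiological serum. Compounds were given ip daily at the stated doses for 9 days (D1-9), with cis-platinum 0.5 mg/kg under the same schedule as positive control.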

Experiment [11] concerns Mus musculus. Briefly: Weight change in g when a dose of 10 mg/kg administered intraperitoneally to P388 leukemia infected mice. It is filed as functional. As to conditions: route intraperitoneal. The method in brief:
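P388 model with a single ip dose. Mice (10 per group) were inoculated ip at D0 with 10^6 P388 cells and given one ip drug dose at D1. Body-weight change (g), median survival day, T/C and survivors at D30 were recorded.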

Experiment [12] has as its system Mus musculus. Briefly: Weight change in g when a dose of 100 mg/kg (iv) to P388 leukemia model. It counts as functional. The method in brief:
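Mice (10 per group) were inoculated ip at D0 with 10^6 P388 leukemia cells and given a single iv dose at D1. Read-outs were weight change (g), median survival day, T/C % versus controls and survivors at D30.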

The test system of experiment [13] is Mus musculus. Briefly: Weight change in g when a dose of 10 mg/kg administered intraperitoneally to B16 melanoma infected mice. It counts as functional. As to conditions: route intraperitoneal. The method in brief:
as §2

Experiment [14] deals with Mus musculus. Briefly: […] in C38 adenocarcinoma cell line when a dose of 25 mg/kg administered intravenously in mice. It counts as functional, MC-38. As to conditions: route intravenous. The method in brief: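 C38 colon adenocarcinoma in hybrid BD F1 mice, 10 per test. A standard 3-mm³ tumour fragment was implanted sc. Drugs were given iv at the stated doses on D1 or on D2 + D9, following the Geran et al. NCI protocol.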

Experiment [15] deals with Mus musculus. Briefly: Weight change in g when a dose of 5 mg/kg administered intraperitoneally to B16 melanoma infected mice. It counts as functional. As to conditions: route intraperitoneal. The method in brief: as §2
In experiment [16] the test system is Mus musculus. Description: Survivors at day 60 when a dose of 30 mg/kg to B16 melanoma infected mice; 0/10. It is filed as functional.
The subject of experiment [17] is Mus musculus. Description: Weight change in g when a dose of 20 mg/kg administered intraperitoneally in B-16 melanoma infected mice. It counts as functional. As to conditions: route intraperitoneal. The method in brief:
as §2

In experiment [18] the test system is Mus musculus. Description: Weight change in g when a dose of 2.5 mg/kg administered intraperitoneally in B-16 melanoma infected mice. It is filed as functional. As to conditions: route intraperitoneal. The method in brief: as §2
The test system of experiment [19] is Mus musculus. Briefly: Survivors at day 30 when a dose of 80 mg/kg to P388 leukemia model; 0/10. It is filed as functional.
Experiment [20] concerns Mus musculus. Description: Weight change in g when a dose of 30 mg/kg administered intraperitoneally to mice. It is filed as functional. As to conditions: route intraperitoneal.
The subject of experiment [21] is Mus musculus. Description: Survivors at day 30 when a dose of 20 mg/kg to P388 leukemia model; 0/10. It is filed as functional.
For experiment [22], the system named is Mus musculus. Briefly: Antitumor activity against P388 leukemia in mice at a dose of 20 mg/kg administered intraperitoneally for 5 days. As to conditions: route intraperitoneal. It is filed as functional. The method in brief:
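CDF1 hybrid male or female mice, 10 per group, were inoculated ip with 10^6 viable P388 cells on day 0. Drugs in distilled water were given ip (0.1 mL/10 g body weight) daily D1-5. Vehicle, 5-fluorouracil and BD 84 were given the same way. T/C = median survival day of treated / controls × 100; T/C > 128% was significant; cures counted at D60.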

As for `CCN(CC)CCCNc1ncc(C)c2c1c1cc(O)ccc1n2C`, the Weight change is listed as -5.2 g in experiment [1], -0.4 g in experiment [5] and 0.2 g in [8]. Moreover, the Survivors in [2] amounted to 1; in experiment [3], 10; in experiment [4], 10; in experiment [6] it was 10. The Median survival day in experiment [7] was 13.3.

Take `Cc1cnc(NCCCN(C)C)c2c3cc(O)ccc3n(C)c12`: the Median survival day was found to be 17.75 in experiment [9] and 32.6 in [10]. Moreover, the Weight change in experiment [11] is on record as -1.4 g; in [12], -0.25 g; in [13], -1.9 g; in [15] it was -0.2 g. In addition, the Median tumoral volume in [14] came to 0 cm*3.

Turning to `CCN(CC)CCCNc1[nH]cc(C)c2nc3ccc(O)cc3c1-2`, the Survivors in experiment [16], in [19] and in experiment [21] was 0 in each case. Further, the Weight change in [17] was -0.8 g; in experiment [18] it was 3.6 g; in experiment [20], -1 g. Further, in experiment [22], the T/C (in general, the ratio of treated to control) amounted to 238%.
